Converted amounts (≈) assume the structure as drawn. The source made the active and inactive calls. The rule behind the calls is not given here.
Experiments:
Bacillus cereus [1] = assay: Antimicrobial activity against Bacillus cereus at 10 ug/disk after 24 hrs by disk diffusion assay; type: functional
How it was run: (§1)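 Disc diffusion on 4 mm filter discs. Bacteria are grown overnight in LB at 28 C, then adjusted in saline to 1.0 × 10^5 cfu/ml. The suspension is mixed into top agar over peptone agar plates. Plates are incubated 24 h at 28 C, and growth-inhibition zone diameter is measured. Streptomycin and ampicillin controls are applied from a 1 mg/ml stock. Tests are done in duplicate.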

Escherichia coli [2] = assay: Antimicrobial activity against Escherichia coli after 24 hrs by microdilution technique; type: functional
How it was run: (§2)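 Broth microdilution in LB medium. Inoculum is 1.0 × 10^4 cfu per well, from a saline-adjusted suspension of 1.0 × 10^5 cfu/ml. Compounds are dissolved in DMSO. Incubated 24 h at 28 C. MIC is the lowest concentration with no visible growth under a binocular microscope. MBC is read by subculture into fresh broth for 72 h, with no growth taken as 99.5% kill. OD is read at 655 nm.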

Micrococcus flavus [3] = assay: Antimicrobial activity against Micrococcus flavus at 1 umol/spot after 18 hrs by TLC-bioautographic method; type: functional
How it was run: (§3)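 TLC bioautography. Samples are spotted on silica gel TLC plates, then sprayed with bacteria (1.0 × 10^5 cfu/ml) in tryptic soy broth. Plates are incubated 18 h at 37 C and sprayed with 3% aqueous p-iodonitrotetrazolium violet. After a further 3 h, growth is stopped with 70% EtOH. White zones on a pink background are scored as inhibition-zone diameter with standard errors.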

Enterobacter cloacae [4] = assay: Antimicrobial activity against Enterobacter cloacae at 1 umol/disk after 24 hrs by disk diffusion assay; type: functional; how it was run: as §1
Pseudomonas aeruginosa [5] = assay: Antimicrobial activity against Pseudomonas aeruginosa at 1 umol/spot after 18 hrs by TLC-bioautographic method; type: functional; how it was run: as §3
Salmonella typhimurium [6] = assay: Antimicrobial activity against Salmonella Typhimurium at 1 umol/disk after 24 hrs by disk diffusion assay; type: functional, organism-based; details: Salmonella enterica subsp. enterica serovar Typhimurium; how it was run: as §1
Pseudomonas aeruginosa [7] = assay: Antimicrobial activity against Pseudomonas aeruginosa at 10 ug/disk after 24 hrs by disk diffusion assay; type: functional; how it was run: as §1
Salmonella typhimurium [8] = assay: Antimicrobial activity against Salmonella Typhimurium after 24 hrs by microdilution technique; type: functional, Salmonella enterica subsp. enterica serovar Typhimurium; details: Salmonella enterica; how it was run: as §2
Bacillus cereus [9] = assay: Antimicrobial activity against Bacillus cereus at 1 umol/disk after 24 hrs by disk diffusion assay; type: functional; how it was run: as §1
Enterobacter cloacae [10] = assay: Antimicrobial activity against Enterobacter cloacae at 10 ug/disk after 24 hrs by disk diffusion assay; type: functional; how it was run: as §1
Listeria monocytogenes [11] = assay: Antimicrobial activity against Listeria monocytogenes after 24 hrs by microdilution technique; type: functional; how it was run: as §2
Enterobacter cloacae [12] = assay: Antimicrobial activity against Enterobacter cloacae at 1 umol/spot after 18 hrs by TLC-bioautographic method; type: functional; how it was run: as §3
Bacillus cereus [13] = assay: Antimicrobial activity against Bacillus cereus after 24 hrs by microdilution technique; type: functional; how it was run: as §2
Micrococcus flavus [14] = assay: Antimicrobial activity against Micrococcus flavus after 24 hrs by microdilution technique; type: functional; how it was run: as §2
Listeria monocytogenes [15] = assay: Antimicrobial activity against Listeria monocytogenes at 1 umol/spot after 18 hrs by TLC-bioautographic method; type: functional; how it was run: as §3
Staphylococcus aureus [16] = assay: Antimicrobial activity against Staphylococcus aureus after 24 hrs by microdilution technique; type: functional; how it was run: as §2
Staphylococcus aureus [17] = assay: Antimicrobial activity against Staphylococcus aureus at 1 umol/spot after 18 hrs by TLC-bioautographic method; type: functional; how it was run: as §3
Micrococcus flavus [18] = assay: Antimicrobial activity against Micrococcus flavus at 1 umol/disk after 24 hrs by disk diffusion assay; type: functional; how it was run: as §1
Pseudomonas aeruginosa [19] = assay: Antimicrobial activity against Pseudomonas aeruginosa after 24 hrs by microdilution technique; type: functional; how it was run: as §2
Enterobacter cloacae [20] = assay: Antimicrobial activity against Enterobacter cloacae after 24 hrs by microdilution technique; type: functional; how it was run: as §2
Staphylococcus aureus [21] = assay: Antimicrobial activity against Staphylococcus aureus at 1 umol/disk after 24 hrs by disk diffusion assay; type: functional; how it was run: as §1
Micrococcus flavus [22] = assay: Antimicrobial activity against Micrococcus flavus at 10 ug/disk after 24 hrs by disk diffusion assay; type: functional; how it was run: as §1
Pseudomonas aeruginosa [23] = assay: Antimicrobial activity against Pseudomonas aeruginosa at 1 umol/disk after 24 hrs by disk diffusion assay; type: functional; how it was run: as §1
Staphylococcus aureus [24] = assay: Antimicrobial activity against Staphylococcus aureus at 10 ug/disk after 24 hrs by disk diffusion assay; type: functional; how it was run: as §1
Listeria monocytogenes [25] = assay: Antimicrobial activity against Listeria monocytogenes at 1 umol/disk after 24 hrs by disk diffusion assay; type: functional; how it was run: as §1
Salmonella typhimurium [26] = assay: Antimicrobial activity against Salmonella Typhimurium at 1 umol/spot after 18 hrs by TLC-bioautographic method; type: functional; how it was run: as §3
Escherichia coli [27] = assay: Antimicrobial activity against Escherichia coli at 1 umol/spot after 18 hrs by TLC-bioautographic method; type: functional; how it was run: as §3
Escherichia coli [28] = assay: Antimicrobial activity against Escherichia coli at 1 umol/disk after 24 hrs by disk diffusion assay; type: functional; how it was run: as §1
Escherichia coli [29] = assay: Antimicrobial activity against Escherichia coli at 10 ug/disk after 24 hrs by disk diffusion assay; type: functional; how it was run: as §1
Salmonella typhimurium [30] = assay: Antimicrobial activity against Salmonella Typhimurium at 10 ug/disk after 24 hrs by disk diffusion assay; type: functional, organism-based; details: Salmonella enterica subsp. enterica serovar Typhimurium; how it was run: as §1
Listeria monocytogenes [31] = assay: Antimicrobial activity against Listeria monocytogenes at 10 ug/disk after 24 hrs by disk diffusion assay; type: functional; how it was run: as §1
Bacillus cereus [32] = assay: Antimicrobial activity against Bacillus cereus at 1 umol/spot after 18 hrs by TLC-bioautographic method; type: functional; how it was run: as §3

MIC (Escherichia coli [2]) | MIC (Salmonella typhimurium [8]) | MIC (Listeria monocytogenes [11]) | MIC (Bacillus cereus [13]) | MIC (Micrococcus flavus [14]) | Compound | inhibition zone (IZ) (Bacillus cereus [1]) | MBC (Escherichia coli [2]) | inhibition zone (IZ) (Micrococcus flavus [3]) | inhibition zone (IZ) (Enterobacter cloacae [4]) | inhibition zone (IZ) (Pseudomonas aeruginosa [5]) | inhibition zone (IZ) (Salmonella typhimurium [6]) | inhibition zone (IZ) (Pseudomonas aeruginosa [7]) | MBC (Salmonella typhimurium [8]) | inhibition zone (IZ) (Bacillus cereus [9]) | inhibition zone (IZ) (Enterobacter cloacae [10]) | MBC (Listeria monocytogenes [11]) | inhibition zone (IZ) (Enterobacter cloacae [12]) | MBC (Bacillus cereus [13]) | MBC (Micrococcus flavus [14]) | inhibition zone (IZ) (Listeria monocytogenes [15]) | also measured
408 µM (≈ 200 µg/mL) | 408 µM (≈ 200 µg/mL) | 408 µM (≈ 200 µg/mL) | 204 µM (≈ 100 µg/mL) | 204 µM (≈ 100 µg/mL) | O=C(/C=C/c1cccs1)c1ccc(Nc2nc(Nc3ccccc3)nc(Nc3ccccc3)n2)cc1 | inactive | 816 µM (≈ 400 µg/mL) | inactive | inactive | inactive | inactive | inactive | 816 µM (≈ 400 µg/mL) | inactive | inactive | 816 µM (≈ 400 µg/mL) | 0.08 millimeter | 408 µM (≈ 200 µg/mL) | 408 µM (≈ 200 µg/mL) | 0.08 millimeter | MBC (Staphylococcus aureus [16]): 816 µM (≈ 400 µg/mL); MIC (Staphylococcus aureus [16]): 408 µM (≈ 200 µg/mL); inhibition zone (IZ) (Staphylococcus aureus [17]): inactive; inhibition zone (IZ) (Micrococcus flavus [18]): inactive; MBC (Pseudomonas aeruginosa [19]): 816 µM (≈ 400 µg/mL); MIC (Pseudomonas aeruginosa [19]): 408 µM (≈ 200 µg/mL); MBC (Enterobacter cloacae [20]): 408 µM (≈ 200 µg/mL); MIC (Enterobacter cloacae [20]): 204 µM (≈ 100 µg/mL); inhibition zone (IZ) (Staphylococcus aureus [21]): inactive; inhibition zone (IZ) (Micrococcus flavus [22]): inactive; inhibition zone (IZ) (Pseudomonas aeruginosa [23]): inactive; inhibition zone (IZ) (Staphylococcus aureus [24]): inactive; inhibition zone (IZ) (Listeria monocytogenes [25]): inactive; inhibition zone (IZ) (Salmonella typhimurium [26]; Salmonella enterica subsp. enterica serovar Typhimurium): inactive; inhibition zone (IZ) (Escherichia coli [27]): inactive; inhibition zone (IZ) (Escherichia coli [28]): inactive; inhibition zone (IZ) (Escherichia coli [29]): inactive; inhibition zone (IZ) (Salmonella typhimurium [30]): inactive; inhibition zone (IZ) (Listeria monocytogenes [31]): inactive; inhibition zone (IZ) (Bacillus cereus [32]): inactive
93 µM (≈ 50 µg/mL) | 186 µM (≈ 100 µg/mL) | 372 µM (≈ 200 µg/mL) | 93 µM (≈ 50 µg/mL) | 93 µM (≈ 50 µg/mL) | N#Cc1c(-c2ccco2)cc(-c2ccc(Nc3nc(Nc4ccccc4)nc(Nc4ccccc4)n3)cc2)nc1N | inactive | 186 µM (≈ 100 µg/mL) | inactive | inactive | inactive | inactive | inactive | 372 µM (≈ 200 µg/mL) | inactive | inactive | 744 µM (≈ 400 µg/mL) | 0.09 millimeter | 186 µM (≈ 100 µg/mL) | 186 µM (≈ 100 µg/mL) | 0.08 millimeter | MBC (Staphylococcus aureus [16]): 372 µM (≈ 200 µg/mL); MIC (Staphylococcus aureus [16]): 186 µM (≈ 100 µg/mL); inhibition zone (IZ) (Staphylococcus aureus [17]): inactive; inhibition zone (IZ) (Micrococcus flavus [18]): inactive; MBC (Pseudomonas aeruginosa [19]): 744 µM (≈ 400 µg/mL); MIC (Pseudomonas aeruginosa [19]): 372 µM (≈ 200 µg/mL); MBC (Enterobacter cloacae [20]): 372 µM (≈ 200 µg/mL); MIC (Enterobacter cloacae [20]): 186 µM (≈ 100 µg/mL); inhibition zone (IZ) (Staphylococcus aureus [21]): 0.03; inhibition zone (IZ) (Micrococcus flavus [22]): inactive; inhibition zone (IZ) (Pseudomonas aeruginosa [23]): inactive; zone of inhibition at 10 µg/disc (Staphylococcus aureus [24]; read-out: IZ): 6 mm; inhibition zone (IZ) (Listeria monocytogenes [25]): inactive; inhibition zone (IZ) (Salmonella typhimurium [26]): 0.07 millimeter; inhibition zone (IZ) (Escherichia coli [27]): inactive; inhibition zone (IZ) (Escherichia coli [28]): inactive; inhibition zone (IZ) (Escherichia coli [29]): inactive; inhibition zone (IZ) (Salmonella typhimurium [30]): inactive; inhibition zone (IZ) (Listeria monocytogenes [31]): inactive; inhibition zone (IZ) (Bacillus cereus [32]): inactive
45 µM (≈ 24.9 µg/mL) | 45 µM (≈ 24.9 µg/mL) | 180 µM (≈ 99.7 µg/mL) | 45 µM (≈ 24.9 µg/mL) | 45 µM (≈ 24.9 µg/mL) | N#Cc1c(-c2cccs2)cc(-c2ccc(Nc3nc(Nc4ccccc4)nc(Nc4ccccc4)n3)cc2)nc1N | inactive | 90 µM (≈ 49.8 µg/mL) | 0.08 millimeter | inactive | inactive | inactive | inactive | 90 µM (≈ 49.8 µg/mL) | inactive | inactive | 360 µM (≈ 199 µg/mL) | 0.08 millimeter | 90 µM (≈ 49.8 µg/mL) | 90 µM (≈ 49.8 µg/mL) | 0.09 millimeter | MBC (Staphylococcus aureus [16]): 180 µM (≈ 99.7 µg/mL); MIC (Staphylococcus aureus [16]): 90 µM (≈ 49.8 µg/mL); inhibition zone (IZ) (Staphylococcus aureus [17]): inactive; inhibition zone (IZ) (Micrococcus flavus [18]): 0.04 millimeter; MBC (Pseudomonas aeruginosa [19]): 180 µM (≈ 99.7 µg/mL); MIC (Pseudomonas aeruginosa [19]): 90 µM (≈ 49.8 µg/mL); MBC (Enterobacter cloacae [20]): 180 µM (≈ 99.7 µg/mL); MIC (Enterobacter cloacae [20]): 90 µM (≈ 49.8 µg/mL); inhibition zone (IZ) (Staphylococcus aureus [21]): inactive; zone of inhibition at 10 µg/disc (Micrococcus flavus [22]; read-out: IZ): 7 mm; inhibition zone (IZ) (Pseudomonas aeruginosa [23]): inactive; inhibition zone (IZ) (Staphylococcus aureus [24]): inactive; inhibition zone (IZ) (Listeria monocytogenes [25]): inactive; inhibition zone (IZ) (Salmonella typhimurium [26]): 0.07 millimeter; inhibition zone (IZ) (Escherichia coli [27]): 0.06 millimeter; inhibition zone (IZ) (Escherichia coli [28]): inactive; inhibition zone (IZ) (Escherichia coli [29]): inactive; inhibition zone (IZ) (Salmonella typhimurium [30]): inactive; inhibition zone (IZ) (Listeria monocytogenes [31]): inactive; inhibition zone (IZ) (Bacillus cereus [32]): inactive
